The target of experiment [1] is Vasopressin V1a receptor (Homo sapiens, UniProt P37288). Description: Displacement of [125I] phenylacetyl-D-Tyr(Me)-Phe-Gln-Asn-Arg-Pro-Arg-Tyr-NH2 from human recombinant vasopressin V1a receptor expressed in HEK293 after 2 hrs by liquid scintillation counting method. In kind it is cell-based. The procedure, abridged: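 Recombinant human V1a receptor expressed in HEK-293 cells, tested in 50 mM Tris-HCl pH 7.4 buffer with 5 mM MgCl2 and 0.1% BSA. Incubation 2 h at 25 °C in 1% DMSO. Compounds were ≥99% pure by HPLC and were kept at low temperature after isolation to prevent isomerization. Ki is the mean of duplicate measurements.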
(In a radioligand displacement assay an active substance lowers the binding of a labelled ligand.)

The target in experiment [2] is Vasopressin V2 receptor (Homo sapiens, UniProt P30518). In words: Displacement of [3H] (Arg8)-vasopressin from human vasopressin V2 receptor expressed in CHOK1 cell membranes after 2 hrs by liquid scintillation counting method. The procedure, abridged:
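Membranes (9 μg aliquot) prepared from CHO-K1 cells stably transfected with human V2 receptor, in 50 mM Tris-HCl pH 7.4, 10 mM MgCl2, 0.1% BSA. Incubated with 4 nM [3H](Arg8)-vasopressin for 2 h at 25 °C in 1% DMSO. Compounds were ≥99% pure by HPLC. Ki is the mean of duplicate measurements.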

Molecules are shown by their SMILES. pKi: −log10 of the molar value.

Chain of Vasopressin V1a receptor (P37288 whole entry): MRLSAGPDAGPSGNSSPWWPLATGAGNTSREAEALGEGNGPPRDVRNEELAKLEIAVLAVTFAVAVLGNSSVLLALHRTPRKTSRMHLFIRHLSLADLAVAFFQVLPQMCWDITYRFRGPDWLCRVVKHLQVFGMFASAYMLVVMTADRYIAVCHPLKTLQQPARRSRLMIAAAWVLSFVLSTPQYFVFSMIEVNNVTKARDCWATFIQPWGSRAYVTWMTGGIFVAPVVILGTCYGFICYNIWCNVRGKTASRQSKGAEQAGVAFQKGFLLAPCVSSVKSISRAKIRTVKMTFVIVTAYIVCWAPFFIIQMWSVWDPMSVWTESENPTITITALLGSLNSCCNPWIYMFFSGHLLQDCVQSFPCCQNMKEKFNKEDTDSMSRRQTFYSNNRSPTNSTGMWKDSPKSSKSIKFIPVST
Chain of Vasopressin V2 receptor (P30518 whole entry): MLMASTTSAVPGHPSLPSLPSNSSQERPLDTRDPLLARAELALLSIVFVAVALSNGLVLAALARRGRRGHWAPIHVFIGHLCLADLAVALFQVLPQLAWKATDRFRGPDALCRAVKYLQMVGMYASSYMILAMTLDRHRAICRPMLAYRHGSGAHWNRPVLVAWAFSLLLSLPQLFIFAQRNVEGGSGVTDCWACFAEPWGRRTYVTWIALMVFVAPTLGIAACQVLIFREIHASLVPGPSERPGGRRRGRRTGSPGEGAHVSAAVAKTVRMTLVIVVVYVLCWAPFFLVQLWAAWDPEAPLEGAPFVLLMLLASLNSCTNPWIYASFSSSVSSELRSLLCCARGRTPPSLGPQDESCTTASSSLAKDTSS

On to `Cc1ccccc1C(=O)Nc1ccc(C(=O)N2CCC[C@H](O)c3ccccc32)cc1`, for which the pKi (as a rule, the Ki on a negative log10 scale, so that one unit is a factor of ten) in experiment [1] was 8.73; in experiment [2], 8.31.

As for `Cc1ccccc1C(=O)Nc1ccc(C(=O)N2CCCC(O)c3ccccc32)cc1` (racemic), the values for the pKi in experiment [1] and in experiment [2] were 8.80 and 8.12, respectively.

For the molecule `Cc1ccccc1C(=O)Nc1ccc(C(=O)N2CCC[C@@H](O)c3cccc(C)c32)cc1`, the pKi in experiment [1] is 8.55; in experiment [2] it was 6.85.

For `Cc1ccccc1C(=O)Nc1ccc(C(=O)N2CCC[C@@H](O)c3ccccc32)cc1`, the figures for the pKi in experiment [1] and in experiment [2] were 8.99 and 8.08, respectively.

As to `Cc1ccccc1C(=O)Nc1ccc(C(=O)N2CCCC(O)c3cccc(C)c32)cc1` (stereo not drawn), the pKi in experiment [1] was 8.20; in experiment [2], 6.77.

As for `Cc1ccccc1C(=O)Nc1ccc(C(=O)N2CCC[C@@H](O)c3c(C)cccc32)cc1` (atropisomer aR), the negative logarithm of the Ki (pKi) was 7.11 in experiment [1] and 5.75 in experiment [2].

`Cc1ccccc1C(=O)Nc1ccc(C(=O)N2CCC[C@H](O)c3cccc(C)c32)cc1`: the negative logarithm of the Ki (pKi) was 8.33 in experiment [1] and 7.27 in experiment [2].

With `Cc1ccccc1C(=O)Nc1ccc(C(=O)N2CCC[C@H](O)c3c(C)cccc32)cc1`, the pKi was 8.69 in experiment [1] and 7.34 in experiment [2].

For the molecule `Cc1ccccc1C(=O)Nc1ccc(C(=O)N2CCCC(O)c3c(C)cccc32)cc1` (racemic), the figures for the negative logarithm of the Ki (pKi) in experiment [1] and in experiment [2] were 8.17 and 6.80, respectively.

Values taken from ChEMBL document CHEMBL4014319, “Tolvaptan-Type Vasopressin Receptor Ligands: Important Role of Axial Chirality in the Active Form” (J Med Chem, 2017).
